Laboratory results published in ChEMBL document CHEMBL4513216, “Probing the Open Global Health Chemical Diversity Library for Multistage-Active Starting Points for Next-Generation Antimalarials” (ACS Infect Dis, 2020).

test: Toxicity liver stage against HepG2, at 10uM; assay type: cell-based; parameters: test concentration 10 uM, cell line HepG2-A16-CD81EGFP; conditions: human, HepG2-A16-CD81EGFP cells; read-out: INHIBITION
How it was run: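 Uninfected HepG2-A16-CD81EGFP cells, 3 × 10^3 per well, 1536-well, plated on prespotted compound at 10 μM final, parasite-free screening media added to match infected plates; puromycin 10 μM positive, DMSO 0.5% negative; run in parallel with 48 h PbLuc assay at 37 °C, 5% CO2; viability by CellTiter-Glo luminescence, normalized to controls.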

SMILES | cytotoxicity at 10 µM
CCc1ccc(OCC(O)CN2CCN(CCO)CC2)cc1 (configuration not stated) | -11.9%
NCC(c1cccnc1)N1CCOCC1 (configuration not stated) | 4.32%
CNC(=O)c1cc2ccccc2n1C | 6.84%
CC(C)(C)CN1CC[C@H](c2nnc(Cc3c[nH]c4ccccc34)o2)C1 | -3.9%
CS(=O)(=O)N1CCN2C(=O)N(C3CCCCC3)C[C@H]2C1 | 7.77%
CN(C)[C@H]1C[C@@H](Cc2cc(-c3ccc(F)cc3)on2)C1(C)C | -12.3%
COCC(=O)NC[C@H]1C[C@@H]2CCN1C[C@@H]2CN1CCc2ccccc2C1 | -1.33%
Cc1ccc(NC(=O)c2ccc(N3CCCCC3)nn2)c(Cl)c1 | -10.7%
Cc1cc(=O)[nH]c(-n2nc(C)c(CCC(=O)NCC(C)C)c2C)n1 | 2.28%
Cn1cc(C(=O)Nc2ccc(CC(=O)NC3CC3)cc2)nn1 | -7.42%
CC(C)N1CCc2ncn(C(C)C)c2C1C(=O)N1CCN(C)CC1 (configuration not stated) | -0.849%
CC1N(CC2CC2)C(=O)COC12CCN(C(=O)c1ccno1)CC2 (configuration not stated) | 0.104%
O=C(c1ccccc1)N1Cc2nccn2CC(Cn2ncccc2=O)C1 (configuration not stated) | 10.4%
CS(=O)(=O)N1CC[C@H]2O[C@H](C(=O)NCc3cccnc3)CC[C@H]21 | -7.24%
O=C(c1ncccn1)N1C[C@@H]2COC[C@]2(COCc2cccnc2)C1 | -1.9%
CN(C)CCOCC1CN(C(=O)[C@H]2CCCO2)Cc2ccnn2C1 (some centres not stated) | -0.422%
CN1CCN(C(=O)COCc2nc(-c3ccncc3)no2)CC1 | 14.6%
Cn1ccc(NC(=O)CN2CCN(C3CCCC3)C(=O)C2)n1 | 4.31%
CN1CCCC(c2nccnc2-c2cccc(Cl)c2)C1 (configuration not stated) | 3.57%
CC1CCN(c2nc(O)cc(C3CC(=O)N(C4CCCCC4)C3)n2)CC1 (configuration not stated) | 3.81%
Cc1cc(C)nc(N2CCC(Cn3cc(C(N)=O)cn3)CC2)n1 | 3.65%
Cc1nc(C2CCN(S(C)(=O)=O)CC2)nc(N2CCCC2)c1C | 4.48%

SMILES | cytotoxicity at 10 µM
CCN1CCN(c2ncc(-c3cc(C)no3)c(-c3ccco3)n2)CC1 | -11%
Cc1nc(-c2ccccc2)sc1C(=O)N(C1CC1)C1CC(=O)NC1=O (configuration not stated) | 2.78%
CCN(CC)CCn1cc(NC(=O)CNc2ccccc2OC)cn1 | 6.19%
Cc1ccc(F)cc1S(=O)(=O)NCc1cccc(CS(C)(=O)=O)c1 | -10.6%
CC(C)(NC(=O)Nc1cnn(CC2CCCO2)c1)c1nccs1 (configuration not stated) | -2.64%
COc1ncc(NCc2cc(C#N)cs2)cc1C(N)=O | 3.8%
OC1(CNCc2cnc(N3CCOCC3)nc2)CCCCC1 | -2.41%
COc1ccc(N(CCC(N)=O)C(=O)CSc2ccc(F)c(F)c2)cc1 | 4.13%
CN1C(=O)c2ccc(NC(=O)CSc3ccc4c(c3)CCC4)cc2C1=O | 0.0636%
COc1cc(NC(=O)c2cc(Cl)ccc2F)c(C(=O)N(C)C)cc1OC | -2.61%
Cc1cc(CNC2CCc3nc(C(C)C)nn3C2)on1 (configuration not stated) | 7.61%
Cc1nc(CN2CCC(N(C)Cc3noc(C(C)C)n3)C2)oc1C (configuration not stated) | 4.63%
Cc1cccc(OC2CCN(c3nccnc3C#N)CC2)n1 | 1.1%
Cc1noc(C)c1CS(=O)(=O)C(C)C(=O)N(C)c1ccccc1 (configuration not stated) | -1.58%
O=C1CN(C(=O)CNC(CC(F)(F)F)c2ccc(F)cc2)CCN1 (configuration not stated) | 10.4%
O=C(c1[nH]c2ccc(Cl)cc2c1Cl)N1CCC2(CC1)OCCO2 | 23.5%
Cc1cccc(-c2nc(C)nn2CN2CCC3(CC2)OCCO3)c1 | -13.8%
Cc1cc(NC(=O)Cn2ccccc2=O)n(C)n1 | -7.32%
Cn1cc(CNCCOc2ccc(F)c(F)c2)c(-c2cccnc2)n1 | -2.53%
Cc1nc(C(=O)N2CC[C@@]3(C[C@H](NS(C)(=O)=O)CCO3)C2)cs1 | -72.9%
CC(C)CN1C(=O)CO[C@@H]2CN(C(=O)C3CCOCC3)C[C@H]21 | -88.1%
CC(C)N1CCO[C@H]2CN(C(=O)c3ccncc3)C[C@H]21 | -74.3%

SMILES | cytotoxicity at 10 µM
Cc1nc([C@@H]2C[C@@H]3CCN(C(=O)Cc4cccs4)C[C@H]3O2)no1 | 3.27%
COC[C@@H]1CC[C@H]2[C@H](CCN2S(=O)(=O)c2cccc(F)c2)O1 | 2.24%
Cn1cccc1C(=O)N1CCC2(CC1)CN(c1cncnc1)C(=O)CO2 | 4.35%
COc1cccc(N2CCN(Cc3cc(C)cc(F)c3)CC2=O)c1 | 25.9%
Cc1cnccc1N1CCCN(C(=O)CCn2ccnc2C)CC1 | -6.32%
CN(C)S(=O)(=O)N1CC[C@]2(O)CCN(c3nc4ccccc4s3)C[C@@H]2C1 | -1.82%
Cc1oc(-c2cccc(F)c2F)nc1CN(C)CCO | -9.49%
CCCc1cc(CN(C)C2CC(C)(C)NC(C)(C)C2)n[nH]1 | -16.7%
COc1ccc(NC(=O)CCN2CC=C(c3cnn(C)c3)CC2)c(C)c1 | -4.08%
O=C(c1ccccc1C1CCNC1)N1CCC(N2CCC(O)CC2)CC1 (configuration not stated) | -8.3%
N#Cc1cccnc1N1CCN(S(=O)(=O)NCc2ccccc2)CC1 | 6.1%
CC(=O)Cc1c(C)nn(-c2cncc(N)c2)c1C | -4.05%
N#Cc1cccnc1Oc1cc(F)c(CN2CCCC2)c(Cl)c1 | -13.9%
COCc1nc(CN2CCC3(CCCO3)CCC2=O)no1 (configuration not stated) | -10.3%
O=S(=O)(Cc1ccccc1)NCc1ccco1 | 0.0906%
O=C1N(Cc2cccc(F)c2F)CCCC1(O)CNC1CCCC1 (configuration not stated) | 13.8%
O=c1oc(-c2ccc(F)cc2)nn1CN1CCSCC1 | 0.449%
Fc1ccc(-c2nnc(CN3CCCC3Cn3cccn3)o2)cc1 (configuration not stated) | -5.65%
Cc1csc(C2CCCCN2C(=O)c2cn[nH]c2C)n1 (configuration not stated) | -1.53%
Cc1nn(C)c(N(C)C)c1CNCc1ccc2c(c1)OCO2 | -2.51%
COc1ccc(OCCN2CCC(c3ccnn3CCO)CC2)cc1 | -6.9%
CC(C(=O)N1CCCN(c2ncccc2C#N)CC1)n1cncn1 (configuration not stated) | -6.54%

SMILES | cytotoxicity at 10 µM
CNC(=O)C1CCN(C(=O)NCc2ccc(-c3ccn[nH]3)cc2)CC1 | -4.22%
Cc1cc(C)cc(C2(C(=O)NCC3CCN(CC(F)(F)F)C3)CC2)c1 (configuration not stated) | -1.62%
c1ccc2c(N3CCCCC3Cn3cccn3)ncnc2c1 (configuration not stated) | -5.33%
Cc1cnn(CC2CN(Cc3nc(C)c(C)o3)CCO2)c1 (configuration not stated) | -3.88%
Cc1cnn(CC2CN(Cc3nc(C4CC4)no3)CCO2)c1 (configuration not stated) | -4.26%
CN1CCCC1CNC(=O)CCCOc1cccc(F)c1 (configuration not stated) | -9.54%
Cc1cc(C)n(CC2CCCN2CCC(=O)Nc2cc(C)on2)n1 (configuration not stated) | 1.44%
Cc1ccc(CN(C)C(=O)CN2CCOC(Cn3cccn3)C2)o1 (configuration not stated) | -0.906%
c1ccc(-n2cc(CNC3CCc4ncnn4C3)cn2)cc1 (configuration not stated) | -26.6%
Cc1cnc(C(=O)NCc2ccnc(N(C)C)c2)cn1 | -1.07%
CC(C)(C)c1cn2nc(N3CCCC3Cn3cccn3)sc2n1 (configuration not stated) | -23.8%
CCc1nccn1C1CCCN(C(=O)c2ccc(C(=O)NC)nc2)C1 (configuration not stated) | -6.33%
Cc1ccccc1-c1cc(C(=O)NCCN2CCCS2(=O)=O)[nH]n1 | -12.9%
Cc1nc(CNCc2c(C)nn(C)c2N2CCOCC2)cs1 | -7.44%
CCC(O)CN1CCN(C(=O)c2cccn2Cc2cccs2)CC1 (configuration not stated) | -5.74%
Cc1nn(C)c(C)c1C(C)NC(=O)Nc1cccnc1N1CCCC1 (configuration not stated) | -6.88%
Cc1noc(C(C)C)c1C(=O)NCCN1CCCCCC1=O | -9.07%
CN(C)C1COC2(CCN(Cc3nccs3)CC2)C1 (configuration not stated) | 2.02%
Cc1occc1C(=O)N1C[C@@H]2OCCN(c3ncccn3)[C@@H]2C1 | 7.34%
O=C1CC(c2ccncc2)C2(CCN(C(=O)c3cccc(F)c3)CC2)N1 (configuration not stated) | -74.4%
CCN1CCN(C)C2(CCN(Cc3cccc(C)n3)CC2)C1=O | 2%
CCN1CC[C@@]2(C(=O)N3CCOCC3)CCN(C(=O)CC(C)C)CC[C@@H]12 | 3.56%

SMILES | cytotoxicity at 10 µM
O=C1CCC2(CCN(Cc3nccs3)CC2)N1Cc1ccccc1 | 1.54%
O=C(C1CC1)N1Cc2[nH]nc(COCc3cccnc3)c2C1 | 0.997%
CN(C)Cc1cnc2n1CCN(C(=O)Cc1ccsc1)CC2 | -3.95%
O=C(c1ccc[nH]1)N1CCc2c(COCc3ccncc3)cncc2C1 | 14.7%
CN(C)C(=O)COC[C@@H]1CC[C@H]2[C@H](CCN2c2ccccn2)O1 | 10%
COC[C@H]1CN(CC2CC2)C(=O)[C@@H]2CCN(Cc3ccoc3)CC[C@H]12 | -2.05%
Cc1ccc(CN2CCOC3(COCCN(C(C)C)C3)C2)s1 (configuration not stated) | -0.82%
O=C(NCc1cn2c(n1)CN(Cc1nccs1)CC2)C1CCC1 | 4.61%
Cn1nc(CN2CCCCC2)c2c1CN(Cc1ccoc1)C2 | -0.449%
CN(Cc1ccccn1)C(=O)[C@H]1CO[C@H]2CCN(CC3CC3)C[C@H]2C1 | -105%
c1nc(COCC2CC2)c2n1CCCN(CC1CC1)C2 | -4.77%
CN(Cc1ccco1)Cc1cnc2n1CCN(c1ccccn1)CC2 | -0.48%
COc1ccc(CN2CCOCC3(CCN(C4CCOCC4)C3)C2)cc1 (configuration not stated) | 0.466%
CN(C)S(=O)(=O)N1C[C@@H](OCc2cccnc2)[C@H]2OCCC[C@H]21 | 0.74%
O=C(Cc1ccccc1)N1Cc2nccn2CC(CN2CCCC2)C1 (configuration not stated) | -101%
Cn1cc(CN2CCCC3(CCN(C(=O)c4ccccn4)C3)C2)cn1 (configuration not stated) | -66.9%
O=C(NC1CC1)[C@H]1C[C@H]2OCC[C@H]2N(Cc2cccc3ccccc23)C1 | 2.64%
CN(C)C(=O)N1C[C@H]2CC[C@@H](C1)N(Cc1nnc(-c3ccco3)o1)C2 | 5.9%
CC(C)CCN1C[C@@H]2C[C@H](C(=O)NCc3ccccc3)[C@H](C1)O2 | -2%
